# Assay results: ChEMBL document CHEMBL4665627 (Eur J Med Chem, 2019)
# Active and inactive are the calls of the source. The calls are words filed in the database; no cut-off is given here.
# Experiments:
# [1] = system: Staphylococcus aureus; assay: Antibacterial activity against Staphylococcus aureus ATCC 25923 assessed as inhibition of bacterial growth after 24 hrs by CLSI protocol based two fold serial dilution method; type: functional
# Procedure, shortened: (§1)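 Two-fold serial broth dilution in 96-well plates following CLSI; MIC (mM) taken as the lowest concentration giving complete growth inhibition; MIC values from three independent experiments.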
# [2] = system: Escherichia coli; assay: Antibacterial activity against Escherichia coli assessed as inhibition of bacterial growth after 24 hrs by CLSI protocol based two fold serial dilution method; type: functional; procedure, shortened: as §1
# [3] = system: Klebsiella pneumoniae; assay: Antibacterial activity against Klebsiella pneumoniae assessed as inhibition of bacterial growth after 24 hrs by CLSI protocol based two fold serial dilution method; type: functional; procedure, shortened: as §1
# [4] = system: Pseudomonas aeruginosa; assay: Antibacterial activity against Pseudomonas aeruginosa ATCC 27853 assessed as inhibition of bacterial growth after 24 hrs by CLSI protocol based two fold serial dilution method; type: functional; procedure, shortened: as §1
# [5] = system: Escherichia coli; assay: Antibacterial activity against Escherichia coli ATCC 25922 assessed as inhibition of bacterial growth after 24 hrs by CLSI protocol based two fold serial dilution method; type: functional; procedure, shortened: as §1
# [6] = system: Acinetobacter baumannii; assay: Antibacterial activity against Acinetobacter baumannii assessed as inhibition of bacterial growth after 24 hrs by CLSI protocol based two fold serial dilution method; type: functional; procedure, shortened: as §1
# [7] = system: Staphylococcus aureus; assay: Antibacterial activity against Staphylococcus aureus ATCC 29213 assessed as inhibition of bacterial growth after 24 hrs by CLSI protocol based two fold serial dilution method; type: functional
# [8] = system: Staphylococcus aureus; assay: Antibacterial activity against methicillin-resistant Staphylococcus aureus N315 assessed as inhibition of bacterial growth after 24 hrs by CLSI protocol based two fold serial dilution method; type: functional
# [9] = system: Enterococcus faecalis; assay: Antibacterial activity against Enterococcus faecalis assessed as inhibition of bacterial growth after 24 hrs by CLSI protocol based two fold serial dilution method; type: functional; procedure, shortened: as §1
# [10] = system: Staphylococcus aureus; assay: Antibacterial activity against Staphylococcus aureus assessed as inhibition of bacterial growth after 24 hrs by CLSI protocol based two fold serial dilution method; type: functional; procedure, shortened: as §1
# [11] = system: Klebsiella pneumoniae; assay: Antibacterial activity against Klebsiella pneumoniae measured every 24 hrs after several passages by serial dilution method; type: functional, organism-based
# [12] = system: Pseudomonas aeruginosa; assay: Antibacterial activity against Pseudomonas aeruginosa assessed as inhibition of bacterial growth after 24 hrs by CLSI protocol based two fold serial dilution method; type: functional; procedure, shortened: as §1
# [13] = system: Saccharomyces cerevisiae; assay: Inhibition of Saccharomyces cerevisiae CGMCC 2.145 chitin synthase at 300 ug/ml using GlcNAc and UDP-GlcNAc as substrate incubated for 60 mins by microplate reader analysis relative to control; settings: dose 300.0 µg/ml
# Procedure, shortened: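 Chitin synthase inhibition ratio measured at 300 µg/mL test compound, relative to untreated control.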
# [14] = system: Aspergillus fumigatus; assay: Antifungal activity against Aspergillus fumigatus assessed as inhibition of fungal growth after 24 hrs by CLSI protocol based two fold serial dilution method; type: functional; procedure, shortened: as §1
# [15] = system: Candida albicans; assay: Antifungal activity against Candida albicans ATCC 90023 assessed as inhibition of fungal growth after 24 hrs by CLSI protocol based two fold serial dilution method; type: functional; procedure, shortened: as §1
# [16] = system: Candida parapsilosis; assay: Antifungal activity against Candida parapsilosis ATCC 22019 assessed as inhibition of fungal growth after 24 hrs by CLSI protocol based two fold serial dilution method; type: functional; settings: Lodderomyces parapsilosis; procedure, shortened: as §1
# [17] = system: Candida tropicalis; assay: Antifungal activity against Candida tropicalis assessed as inhibition of fungal growth after 24 hrs by CLSI protocol based two fold serial dilution method; type: functional; procedure, shortened: as §1
# [18] = system: Candida albicans; assay: Antifungal activity against Candida albicans assessed as inhibition of fungal growth after 24 hrs by CLSI protocol based two fold serial dilution method; type: functional; procedure, shortened: as §1
# [19] = system: Klebsiella pneumoniae; assay: Potentiation of 2-(4-(3-(2-aminothiazol-4-yl)-1-ethyl-6-fluoro-4-oxo-1,4-dihydroquinolin-7-yl)piperazin-1-yl)acetonitrile-induced antibacterial activity against Klebsiella pneumoniae assessed as fold reduction in 2-(4-(3-(2-aminothiazol-4-yl)-1-ethyl-6-fluoro-4-oxo-1,4-dihydroquinolin-7-yl)piperazin-1-yl)acetonitrile MIC by CLSI protocol based two fold serial dilution method; type: functional
# [20] = system: Klebsiella pneumoniae; assay: Antibacterial activity against Klebsiella pneumoniae assessed as bacterial growth inhibition in presence of 2-(4-(3-(2-aminothiazol-4-yl)-1-ethyl-6-fluoro-4-oxo-1,4-dihydroquinolin-7-yl)piperazin-1-yl)acetonitrile by CLSI protocol based two fold serial dilution method; type: functional; procedure, shortened: as §1
# [21] = system: Staphylococcus aureus; assay: Antibacterial activity against Staphylococcus aureus assessed as bacterial growth inhibition in presence of 2-(4-(3-(2-aminothiazol-4-yl)-1-ethyl-6-fluoro-4-oxo-1,4-dihydroquinolin-7-yl)piperazin-1-yl)acetonitrile by CLSI protocol based two fold serial dilution method; type: functional
# [22] = system: Escherichia coli; assay: Antibacterial activity against Escherichia coli assessed as bacterial growth inhibition in presence of 2-(4-(3-(2-aminothiazol-4-yl)-1-ethyl-6-fluoro-4-oxo-1,4-dihydroquinolin-7-yl)piperazin-1-yl)acetonitrile by CLSI protocol based two fold serial dilution method; type: functional; procedure, shortened: as §1
# [23] = system: Staphylococcus aureus; assay: Antibacterial activity against methicillin-resistant Staphylococcus aureus assessed as bacterial growth inhibition in presence of 2-(4-(3-(2-aminothiazol-4-yl)-1-ethyl-6-fluoro-4-oxo-1,4-dihydroquinolin-7-yl)piperazin-1-yl)acetonitrile by CLSI protocol based two fold serial dilution method; type: functional
# Procedure, shortened: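 Checkerboard-type pairing, with each agent tested alone and combined by CLSI two-fold serial dilution. MICs are from three independent experiments. FIC index = (MIC of A combined/MIC of A alone) + (MIC of B combined/MIC of B alone). An index ≤1 is read as synergistic and 1–2 as additive.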
# [24] = Inhibition of Saccharomyces cerevisiae CGMCC 2.145 chitin synthase using GlcNAc and UDP-GlcNAc as substrate incubated for 60 mins by microplate reader analysis
# Procedure, shortened: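 Chitin synthase IC50 determined from concentration–inhibition curves.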
SMILES,MIC [1],MIC [2],MIC [3],MIC [4],MIC [5],MIC [6],MIC [7],MIC [8],MIC [9],MIC [10],MIC [12],inhibition [13],MIC [14],MIC [15],MIC [16],MIC [17],MIC [18],further results
CCn1cc(C(=O)O)c(=O)c2cc(F)c(N3CCNCC3)cc21 [NORFLOXACIN],3 µM,50 µM,13 µM,2 µM,25 µM,25 µM,6 µM,25 µM,13 µM,2 µM,6 µM,–,–,–,–,–,–,Activity [11]: inactive
CCN(CC)C(=O)CN1CCN(c2cc3c(cc2F)c(=O)c(-c2csc(N)n2)cn3CC)CC1,16 µM,66 µM,263 µM,132 µM,66 µM,16 µM,66 µM,66 µM,132 µM,137 µM,132 µM,49.1%,66 µM,66 µM,132 µM,132 µM,66 µM,–
CCn1cc(-c2csc(N)n2)c(=O)c2cc(F)c(N3CCN(CCO)CC3)cc21,77 µM,153 µM,19 µM,38 µM,153 µM,153 µM,153 µM,153 µM,38 µM,153 µM,77 µM,48.3%,153 µM,153 µM,77 µM,153 µM,153 µM,–
CCCCN1CCN(c2cc3c(cc2F)c(=O)c(-c2csc(N)n2)cn3CC)CC1,9 µM,149 µM,5 µM,75 µM,37 µM,19 µM,19 µM,149 µM,75 µM,75 µM,298 µM,41.4%,9 µM,149 µM,19 µM,9 µM,149 µM,–
CC(=O)OCC1=C(C(=O)O)N2C(=O)[C@@H](NC(=O)CS/C(=N/C(C)C)NC(C)C)[C@H]2SC1,–,17 µM,4 µM,–,–,–,–,4 µM,–,34 µM,–,–,–,–,–,–,–,fold change (FC) [19]: 5; MIC [20]: 2 µM; MIC [21]: 4 µM; MIC [22]: 8 µM; MIC [23]: 2 µM
NC(=O)OC[C@H](O)[C@@H](O)[C@H](N)C(=O)N[C@H](C(=O)O)[C@H]1O[C@@H](n2cc(CO)c(=O)[nH]c2=O)[C@H](O)[C@@H]1O [POLYOXIN B],–,–,–,–,–,–,–,–,–,–,–,81%,–,–,–,–,–,IC50 [24]: 120 µM
CCn1cc(-c2csc(N)n2)c(=O)c2cc(F)c(N3CCN(CC(=O)N(C)C)CC3)cc21,17 µM,140 µM,35 µM,70 µM,70 µM,140 µM,70 µM,70 µM,140 µM,35 µM,279 µM,–,70 µM,140 µM,279 µM,70 µM,70 µM,–
CCn1cc(-c2csc(N)n2)c(=O)c2cc(F)c(N3CCN(C(C)=O)CC3)cc21,39 µM,77 µM,39 µM,10 µM,39 µM,39 µM,19 µM,77 µM,39 µM,77 µM,39 µM,71.1%,19 µM,19 µM,39 µM,77 µM,19 µM,–
CCn1cc(-c2csc(N)n2)c(=O)c2cc(F)c(N3CCN(Cc4ccc(Cl)cc4Cl)CC3)cc21,60 µM,241 µM,241 µM,121 µM,482 µM,482 µM,241 µM,15 µM,121 µM,482 µM,241 µM,–,482 µM,482 µM,15 µM,482 µM,482 µM,–
CCn1cc(-c2csc(N)n2)c(=O)c2cc(F)c(N3CCN(Cc4ccc(Cl)cc4)CC3)cc21,16 µM,32 µM,129 µM,32 µM,32 µM,32 µM,64 µM,16 µM,16 µM,64 µM,257 µM,56.2%,515 µM,64 µM,16 µM,32 µM,32 µM,IC50 [24]: 320 µM
CCn1cc(-c2csc(N)n2)c(=O)c2cc(N3CCN(CC(C)=O)CC3)c(Cl)cc21,288 µM,1150 µM,72 µM,36 µM,288 µM,288 µM,575 µM,72 µM,288 µM,144 µM,288 µM,–,575 µM,144 µM,288 µM,288 µM,575 µM,–
CCn1cc(-c2csc(N)n2)c(=O)c2cc(F)c(N3CCN(CC(=O)N(CCO)CCO)CC3)cc21,8 µM,62 µM,62 µM,62 µM,15 µM,62 µM,62 µM,62 µM,15 µM,124 µM,62 µM,–,15 µM,8 µM,31 µM,62 µM,62 µM,–
CCCN1CCN(c2cc3c(cc2F)c(=O)c(-c2csc(N)n2)cn3CC)CC1,154 µM,308 µM,154 µM,154 µM,308 µM,154 µM,617 µM,308 µM,154 µM,308 µM,617 µM,–,154 µM,308 µM,308 µM,308 µM,308 µM,–
CCCCCCN1CCN(c2cc3c(cc2F)c(=O)c(-c2csc(N)n2)cn3CC)CC1,140 µM,134 µM,140 µM,140 µM,140 µM,70 µM,280 µM,280 µM,70 µM,140 µM,280 µM,–,1120 µM,1120 µM,560 µM,560 µM,1120 µM,–
